Test results: ChEMBL document CHEMBL1127817, “Antitumor agents. 150. 2',3',4',5',5,6,7-substituted 2-phenyl-4-quinolones and related compounds: their synthesis, cytotoxicity, and inhibition of tubulin polymerization” (J Med Chem, 1994)

Tests used:
[1] = system: HCT-116; assay: In vitro inhibition of tumor cell growth of HCT116, colon cancer cell line; type: functional; details: Homo sapiens
[2] = system: NCI-H226; assay: In vitro inhibition of tumor cell growth of NCI-H226, a non small-cell lung cancer cell line; type: functional; details: Homo sapiens
[3] = system: OVCAR-3; assay: In vitro inhibition of tumor cell growth of OVCAR-3, ovarian cancer cell line; type: functional; details: Homo sapiens
[4] = system: RXF 393; assay: In vitro inhibition of tumor cell growth of RXF-393, renal cancer cell line; type: functional; details: Homo sapiens
[5] = system: SF-268; assay: In vitro inhibition of tumor cell growth of SF-268, CNS tumor cell line; type: functional; details: Homo sapiens
[6] = system: SK-MEL-5; assay: In vitro inhibition of tumor cell growth of SK-Mel-5, melanoma cell line; type: functional; details: Homo sapiens
[7] = system: SF-295; assay: In vitro inhibition of tumor cell growth of SF-295, CNS tumor cell line; type: functional; details: Homo sapiens
[8] = target: Tubulin (Bos taurus) (UniProt Q6B856+Q862L2+Q862F3); assay: Inhibition of colchicine binding to tubulin isolated from bovine brain tissue; type: functional; design: concentration or dose not given beside the values; details: concentration not given here
Outline: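 1.0 μM tubulin incubated with 5.0 μM [3H]colchicine and 5.0 μM test agent; bound colchicine measured by DEAE-cellulose filter technique.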

[9] = target: Tubulin beta chain (Bos taurus, UniProt Q6B856); assay: Inhibition of tubulin polymerization; type: functional
[10] = system: KM-20L2; assay: In vitro inhibition of tumor cell growth of KM20L2, colon cancer cell line; type: functional; details: Homo sapiens
[11] = system: DMS-114; assay: In vitro inhibition of tumor cell growth of DMS114, a small-cell lung cancer cell line; details: Homo sapiens
[12] = system: KM-20L2; assay: Inhibition of in vitro tumor cell growth in KM20L2, colon cancer cell line; type: functional; details: Homo sapiens
[13] = system: SF-268; assay: In vitro inhibition of tumor cell growth ofSF-268, CNS tumor cell line; type: functional; details: Homo sapiens

Chain of Tubulin beta chain (Q6B856 whole entry): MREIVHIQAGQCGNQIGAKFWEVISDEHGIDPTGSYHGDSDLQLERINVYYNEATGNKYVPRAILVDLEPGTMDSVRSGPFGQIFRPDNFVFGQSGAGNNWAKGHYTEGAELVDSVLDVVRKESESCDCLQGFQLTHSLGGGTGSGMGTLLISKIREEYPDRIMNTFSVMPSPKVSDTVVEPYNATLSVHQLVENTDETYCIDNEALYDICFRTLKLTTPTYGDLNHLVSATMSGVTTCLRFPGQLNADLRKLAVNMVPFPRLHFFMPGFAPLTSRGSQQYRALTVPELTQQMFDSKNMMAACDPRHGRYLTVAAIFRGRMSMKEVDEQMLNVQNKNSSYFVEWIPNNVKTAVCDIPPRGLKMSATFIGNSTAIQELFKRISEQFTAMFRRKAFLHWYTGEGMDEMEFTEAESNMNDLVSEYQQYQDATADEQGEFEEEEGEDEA

Structure (SMILES)	GI50 [1] [nM]	GI50 [2] [nM]	GI50 [3] [nM]	GI50 [6] [nM]	inhibition [8] [%]	IC50 [9] [nM]	GI50 [11] [nM]	GI50 [4] [nM]	GI50 [5] [nM]	GI50 [7] [nM]	GI50 [10] [nM]	GI50 [12] [nM]	GI50 [13] [nM]
COc1cc(OC)cc(-c2cc(O)c3cc4c(cc3n2)OCO4)c1	316	219	195	309	31	620	302	219	708	257	708	–	–
COc1ccccc1-c1cc(O)c2cc3c(cc2n1)OCO3	28200	22900	39800	89100	–	14000	25100	15100	–	20900	–	18600	64600
COc1ccc2nc(-c3ccccc3)cc(O)c2c1	–	–	–	–	11	610	–	–	–	–	–	–	–
Cc1ccc(-c2cc(O)c3cc4c(cc3n2)OCO4)cc1	676	1580	427	1740	12	–	–	–	2190	1910	1410	–	–
COc1ccc(-c2cc(O)c3cc4c(cc3n2)OCO4)cc1	> 100000	28800	> 100000	> 100000	–	> 40000	> 100000	38000	> 100000	> 100000	> 100000	–	–

The next lines start with results.

GI50 [1] [nM]	GI50 [2] [nM]	GI50 [3] [nM]	GI50 [6] [nM]	inhibition [8] [%]	IC50 [9] [nM]	GI50 [11] [nM]	Structure (SMILES)	GI50 [4] [nM]	GI50 [5] [nM]	GI50 [7] [nM]	GI50 [10] [nM]	GI50 [12] [nM]	GI50 [13] [nM]
155	347	–	117	13	740	–	COc1cccc(-c2cc(O)c3cc(OC)ccc3n2)c1	191	229	151	–	–	–
174	200	45.7	37.1	–	570	240	COc1cccc(-c2cc(O)c3cc4c(cc3n2)OCO4)c1	45.7	–	91.2	182	–	132
87.1	263	77.6	36.3	24	890	–	Oc1cc(-c2ccccc2Cl)nc2cc3c(cc12)OCO3	–	692	–	–	–	–
60.3	447	81.3	20.9	37	850	513	O=c1cc(-c2ccccc2F)[nH]c2cc3c(cc12)OCO3	–	2290	55	–	–	–
195	372	170	195	18	840	–	COc1ccc2nc(-c3cccc(N(C)C)c3)cc(O)c2c1	120	603	204	–	–	–
